Consider eleven molecules from ChEMBL document CHEMBL2157949 (J Med Chem, 2012).

Molecules are shown by their SMILES. Some results are limits rather than exact numbers.

Experiment [1] is described as follows: Growth inhibition of Chinese hamster PC43-10 cells expressing reduced folate carrier incubated for 96 hrs by CellTiter-blue cell viability assay. The format is functional, cell-based. Particulars: Cricetulus griseus, PC43-10, 96 h. For orientation: The colour change of resazurin is a common sign of viable cells or microbes.
In experiment [2] the test system is KB. Briefly: Growth inhibition of human KB cells endogenously expressing RFC/FRalpha/PCFT in presence of folic acid incubated for 96 hrs by CellTiter-blue cell viability assay. The experiment is classed as functional, cell-based.
The test system of experiment [3] is R2. Briefly: Growth inhibition of Chinese hamster R2 cells expressing empty vector control incubated for 96 hrs by CellTiter-blue cell viability assay. The settings on record: Cricetulus griseus, R2, 96 h.
The subject of experiment [4] is IGROV-1. In words: Growth inhibition of human IGROV1 cells endogenously expressing RFC/FRalpha/PCFT in presence of folic acid incubated for 96 hrs by CellTiter-blue cell viability assay. The format is functional, cell-based. Particulars: IGROV-1, 96 h.
Experiment [5] can be described thus: Growth inhibition of Chinese hamster RT16 cells expressing human folate receptor alpha incubated for 96 hrs in presence of folic acid by CellTiter-blue cell viability assay. The experiment is classed as functional, cell-based. The settings on record: Cricetulus griseus, RT16, 96 h.
Experiment [6] can be described thus: Growth inhibition of Chinese hamster RT16 cells expressing human folate receptor alpha incubated for 96 hrs by CellTiter-blue cell viability assay. The settings on record: Cricetulus griseus, RT16, 96 h. The experiment is classed as functional, cell-based.
Experiment [7] has as its system KB. Briefly: Growth inhibition of human KB cells endogenously expressing RFC/FRalpha/PCFT incubated for 96 hrs by CellTiter-blue cell viability assay. The experiment is classed as functional, cell-based.
Experiment [8] relates to R2. Briefly: Growth inhibition of Chinese hamster R2 cells expressing human PCFT incubated for 96 hrs by CellTiter-blue cell viability assay. The experiment is classed as functional, cell-based, Cricetulus griseus. Particulars: R2, 96 h. In a few lines: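 R2/hPCFT4 CHO cells maintained beforehand in folate-free RPMI 1640 with dialyzed FBS, 25 nM LCV and G418. Assay: ~2500–5000 cells/well in folate-free RPMI 1640 (pH 7.2) with 25 nM LCV, 10% dialyzed FBS, antibiotics and L-glutamine, over a range of drug concentrations.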

For experiment [9], the system named is R2. In words: Growth inhibition of Chinese hamster R2 cells deficient in reduced folate carrier and human folate receptor alpha incubated for 96 hrs by CellTiter-blue cell viability assay. The settings on record: R2, 96 h. The experiment is classed as cell-based, Cricetulus griseus.
Experiment [10] concerns the target T1, Trifunctional purine biosynthetic protein adenosine-3 (Homo sapiens, UniProt P22102).
T1 sequence (P22102 whole entry): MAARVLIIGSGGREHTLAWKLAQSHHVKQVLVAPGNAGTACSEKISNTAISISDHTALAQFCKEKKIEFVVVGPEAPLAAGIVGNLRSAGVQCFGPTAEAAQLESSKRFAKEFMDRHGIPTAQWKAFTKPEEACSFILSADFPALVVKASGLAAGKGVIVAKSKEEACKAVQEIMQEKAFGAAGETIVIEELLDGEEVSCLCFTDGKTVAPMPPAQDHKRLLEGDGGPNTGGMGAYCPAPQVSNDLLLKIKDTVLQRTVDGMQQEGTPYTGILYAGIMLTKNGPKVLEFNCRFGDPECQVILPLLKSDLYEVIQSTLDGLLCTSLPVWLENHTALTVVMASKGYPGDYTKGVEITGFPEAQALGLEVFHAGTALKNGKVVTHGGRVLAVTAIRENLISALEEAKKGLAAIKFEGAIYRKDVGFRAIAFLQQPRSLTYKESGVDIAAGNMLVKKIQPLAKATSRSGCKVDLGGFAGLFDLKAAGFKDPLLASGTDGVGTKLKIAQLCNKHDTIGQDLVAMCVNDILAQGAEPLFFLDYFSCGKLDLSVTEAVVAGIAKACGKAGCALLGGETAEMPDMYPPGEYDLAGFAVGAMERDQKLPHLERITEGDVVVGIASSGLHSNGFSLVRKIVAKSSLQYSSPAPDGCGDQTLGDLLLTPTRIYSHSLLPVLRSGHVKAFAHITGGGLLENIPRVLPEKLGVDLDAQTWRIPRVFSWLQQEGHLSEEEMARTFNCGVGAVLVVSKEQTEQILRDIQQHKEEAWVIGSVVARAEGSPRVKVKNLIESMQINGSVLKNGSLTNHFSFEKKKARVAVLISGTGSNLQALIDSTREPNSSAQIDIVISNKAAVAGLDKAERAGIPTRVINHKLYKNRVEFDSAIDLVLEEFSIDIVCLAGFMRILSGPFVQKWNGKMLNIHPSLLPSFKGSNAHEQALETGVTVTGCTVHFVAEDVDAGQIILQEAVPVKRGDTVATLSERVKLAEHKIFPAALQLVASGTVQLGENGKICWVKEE
Briefly: Inhibition of GARFTase in human IGROV1 cells assessed as reduction in [14C]glycine incorporation into [14C]formyl GAR incubated for 15 hrs in complete folate free RPMI medium in presence of 2 nM leucovorin. The experiment is classed as cell-based, IGROV-1.

In experiment [11] the test system is KB. In words: Inhibition of colony formation of human KB cells endogenously expressing RFC/FRalpha/PCFT incubated for 14 days by methylene blue staining based clonogenicty assay. The experiment is classed as functional, cell-based. The settings on record: 336 h.
The target of experiment [12] is Folate receptor alpha (Homo sapiens) (UniProt P15328). The experiment is classed as cell-based. Particulars: CHO.
Folate receptor alpha (Homo sapiens), sequence (P15328 25-234 limits assumed): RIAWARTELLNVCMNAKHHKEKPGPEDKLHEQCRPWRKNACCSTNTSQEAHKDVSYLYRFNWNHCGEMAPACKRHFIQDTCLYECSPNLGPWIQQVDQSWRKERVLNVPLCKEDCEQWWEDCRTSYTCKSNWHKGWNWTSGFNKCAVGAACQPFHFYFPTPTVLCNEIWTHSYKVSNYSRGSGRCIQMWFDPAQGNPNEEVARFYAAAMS
For experiment [13], the system named is KB. In words: Growth inhibition of human KB cells endogenously expressing RFC/FRalpha/PCFT in presence of 50 nM leucovorin incubated for 96 hrs by CellTiter-blue cell viability assay. The experiment is classed as functional, cell-based. In a few lines: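 KB cells in complete folate-free RPMI 1640 with 10% dialyzed FBS and LCV at 50 nM (versus the standard 2 nM), exposed to a range of antifolate concentrations for up to 96 h. Cell density read by CellTiter-blue fluorescence and normalized to drug-free cells. Representative data from experiments run in duplicate.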

The test system of experiment [14] is IGROV-1. In words: Growth inhibition of human IGROV1 cells endogenously expressing RFC/FRalpha/PCFT incubated for 96 hrs by CellTiter-blue cell viability assay. The settings on record: IGROV-1, 96 h. The experiment is classed as functional, cell-based.

As to `Nc1nc2[nH]c(CCCc3ccc(C(=O)N[C@@H](CCC(=O)O)C(=O)O)s3)cc2c(=O)[nH]1`, the IC50 is 0.101 µM in [1]; greater than 1 µM with KB [2]; 0.288 µM in the experiment on R2 [3]; greater than 1 µM in the experiment with IGROV-1 [4]; greater than 1 µM in experiment [5].

Turning to `Nc1nc2[nH]c(CCC#Cc3sccc3C(=O)N[C@@H](CCC(=O)O)C(=O)O)cc2c(=O)[nH]1`, the half-inhibitory concentration (IC50) (in [6]; in [1]; in the experiment with KB [2]; with R2 [3]; in the experiment with KB [7]; in the experiment with R2 [8]) was greater than 1 µM throughout. Further, the 50% inhibitory concentration (IC50) (in [5]; in the experiment on R2 [9]) was greater than 1 µM in each case.

With `Nc1nc2[nH]c(CCCCc3ccc(C(=O)N[C@@H](CCC(=O)O)C(=O)O)s3)cc2c(=O)[nH]1`, the IC50 is greater than 1 µM in [1]; greater than 1 µM with KB [2]; 0.00346 µM in [10]; greater than 1 µM in the experiment with R2 [3]; 0.0002 µM with KB [11]; greater than 1 µM in the experiment on IGROV-1 [4]. For the same molecule, the values for the IC50 (in experiment [5]; in the experiment on KB [13]; in the experiment on R2 [9]) were greater than 1 µM, 0.0022 µM and greater than 1 µM, respectively. The molecule further displayed a relative binding affinity (RBA) in experiment [12] greater than 1.

As to `Nc1nc2[nH]c(CCCCc3cscc3C(=O)N[C@@H](CCC(=O)O)C(=O)O)cc2c(=O)[nH]1`, the concentration for half-maximal inhibition (IC50) is 0.147 µM in experiment [6]; greater than 1 µM in experiment [1]; greater than 1 µM in the experiment on KB [2]; greater than 1 µM with R2 [3]; 0.0353 µM with KB [7]; greater than 1 µM in the experiment with R2 [8]. The IC50 was greater than 1 µM in the experiment with IGROV-1 [4], greater than 1 µM in experiment [5], 0.103 µM in the experiment on IGROV-1 [14] and greater than 1 µM in the experiment on R2 [9].

As to `Nc1nc2[nH]c(CCC#Cc3cc(C(=O)N[C@@H](CCC(=O)O)C(=O)O)cs3)cc2c(=O)[nH]1`, the IC50 in [6] is 0.00826 µM; in experiment [1], greater than 1 µM; in the experiment with KB [2] it was greater than 1 µM; in the experiment on R2 [3], greater than 1 µM; in the experiment on KB [7], greater than 1 µM; in the experiment with R2 [8] it was greater than 1 µM. In addition, the IC50 (in the experiment on IGROV-1 [4]; in [5]; with IGROV-1 [14]; with R2 [9]) was greater than 1 µM throughout.

As for `Nc1nc2[nH]c(CCCCc3sccc3C(=O)N[C@@H](CCC(=O)O)C(=O)O)cc2c(=O)[nH]1`, the IC50 is greater than 1 µM in experiment [6]; greater than 1 µM in experiment [1]; greater than 1 µM with KB [2]; greater than 1 µM with R2 [3]; 0.171 µM with KB [7]; greater than 1 µM in the experiment on R2 [8]. Also, the IC50 (in experiment [5]; in the experiment with R2 [9]) was greater than 1 µM each time.

For `Nc1nc2[nH]c(CCC#Cc3csc(C(=O)N[C@@H](CCC(=O)O)C(=O)O)c3)cc2c(=O)[nH]1`, the IC50 is 0.0135 µM in [6]; greater than 1 µM in [1]; greater than 1 µM with KB [2]; greater than 1 µM with R2 [3]; greater than 1 µM with KB [7]; greater than 1 µM in the experiment with R2 [8]. The IC50 (in the experiment on IGROV-1 [4]; in experiment [5]; with IGROV-1 [14]; with R2 [9]) was greater than 1 µM in each case.

Consider `Nc1nc2[nH]c(CCCCc3ccsc3C(=O)N[C@@H](CCC(=O)O)C(=O)O)cc2c(=O)[nH]1`, for which the IC50 is greater than 1 µM in experiment [6]; greater than 1 µM in [1]; greater than 1 µM in the experiment on KB [2]; greater than 1 µM with R2 [3]; 0.267 µM in the experiment on KB [7]; greater than 1 µM in the experiment with R2 [8]. In addition, the IC50 (in experiment [5]; in the experiment with R2 [9]) was greater than 1 µM each time.

As for `Nc1nc2[nH]c(CCC#Cc3cscc3C(=O)N[C@@H](CCC(=O)O)C(=O)O)cc2c(=O)[nH]1`, the IC50 (in [6]; in experiment [1]; in the experiment with KB [2]; in the experiment on R2 [3]; with KB [7]; in the experiment with R2 [8]) was greater than 1 µM throughout. The IC50 (in experiment [5]; in the experiment with R2 [9]) was greater than 1 µM each time.

Turning to `Nc1nc2[nH]c(CCC#Cc3ccc(C(=O)N[C@@H](CCC(=O)O)C(=O)O)s3)cc2c(=O)[nH]1`, the IC50 in experiment [6] was 0.0121 µM; in experiment [1] it was greater than 1 µM; in the experiment with KB [2], greater than 1 µM; with R2 [3], greater than 1 µM; with KB [7] it was greater than 1 µM; with R2 [8], greater than 1 µM. For the same molecule, the IC50 (in the experiment with IGROV-1 [4]; in experiment [5]; with IGROV-1 [14]; with R2 [9]) was greater than 1 µM throughout.

`Nc1nc2[nH]c(CCC#Cc3ccsc3C(=O)N[C@@H](CCC(=O)O)C(=O)O)cc2c(=O)[nH]1`: the IC50 (in [6]; in experiment [1]; with KB [2]; in the experiment on R2 [3]; in the experiment with KB [7]; in the experiment with R2 [8]) was greater than 1 µM throughout. In addition, the IC50 (in experiment [5]; in the experiment on R2 [9]) was greater than 1 µM in each case.

For orientation: IC50 means the point on the concentration scale where inhibition reaches its midpoint.
